# In the library only some 2% were active in any assay of this set; here they are far more common.
# ABCB6 inh 2 – human ABCB6 transporter inhibition; Q9NP58; K562-ABCB6 porphyrin accumulation, flow cytometry, 1 h; hits give low values; fluorescence ratio to DMSO, % at 10 µM; 360,000 compounds, 0.19% hits; AID 602162;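 active means fluorescence ratio to DMSO below 75%, the collection mean minus 3 SD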;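 further: signal is porphyrin accumulated inside mitochondria; lower ratio means ABCB6 inhibition with less porphyrin fluorescence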
# DAGLB inhibitor – blocks human DAGLB lipase activity. inhibition, % at 5.17 µM. HEK293T DAGLB membrane lysate, EnzChek fluorogenic substrate. Q8NCG7. 340,000 compounds, 0.059% hits. AID 504411; in the data active means inhibition above about 34%
# VLA-4 inh – inhibition in a human VLA-4 binding assay; P13612; VLA-4 expressing cells, ligand binding flow cytometry; inhibition, % (about 7 µM as worked out from the volumes in the protocol); 330,000 compounds, 0.2% hits; AID 2557; in the data active means inhibition above about 50%
# MT1-MMP act inh – inhibitors of human MT1-MMP activation; P50281; HT1080 RFP-PRO-GFP cells, GFP/RFP ratio fluorescence, overnight; percent of plate control window, DMSO zero; GFP/RFP ratio change, % at 20 µM; 360,000 compounds, 0.061% hits;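 active means GFP/RFP ratio change of at least 30% with cell ATP level not reduced by more than half and red fluorescence within 50% of control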
#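 Assay system: HT1080 RFP-PRO-GFP cells. Benchmarks: DMSO vehicle wells and RFP-L50D-GFP reporter cell wells. Times: overnight cell settling, then overnight compound exposure, 37 °C, 5% CO2. Compound: 20 µM single dose, 1% DMSO. Read-out basis: GFP/RFP fluorescence ratio.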
# FGF22 binding – shifts melting point of recombinant human FGF22; AID 651658; activity (Tm shift, normalised), % at 9.99 µM; 340,000 compounds, 1.5% hits; Q9HCT0; recombinant FGF22 thermal shift, SYPRO orange fluorescence; percent of sucrose octasulfate shift, DMSO zero;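 active means mean Tm shift, scaled 0 neutral to 100 positive control, at about 1.3% or above, every replicate too, limit read from the data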
# Target sequence (Q9HCT0 whole entry, looked up): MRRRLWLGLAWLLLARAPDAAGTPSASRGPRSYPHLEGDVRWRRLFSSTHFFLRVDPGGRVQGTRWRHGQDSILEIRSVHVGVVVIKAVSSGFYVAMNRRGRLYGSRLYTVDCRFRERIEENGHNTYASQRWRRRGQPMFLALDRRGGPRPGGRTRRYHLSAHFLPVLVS
# Granule exo inh – lytic granule exocytosis inhibition; TALL-104 LAMP-1 surface exposure, flow cytometry; cells stimulated with thapsigargin and PMA; inhibition, % at 10 µM; 360,000 compounds, 0.66% hits; AID 651702;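 active means inhibition above about 55%, limit read from the data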
# Numbers stand for hits; n = inactive; x = no result given.
SMILES,ABCB6 inh 2,DAGLB inhibitor,VLA-4 inh,MT1-MMP act inh,FGF22 binding,Granule exo inh
COc1ccccc1CNC(=O)C[C@@H]1CC[C@@H]2[C@H](COC[C@@H](O)CN2Cc2ccccc2)O1,x,x,x,x,n,x
Cc1ccc(C(C)C)c(OCCCNCc2cccnc2)c1,n,n,n,n,n,n
COc1ccc(S(=O)(=O)NCCc2ccc(F)cc2)cc1,n,n,n,n,x,n
Cc1noc(C)c1NC(=O)Nc1ccc2c(c1)C(=O)N([C@H](C)CO)C[C@@H](C)[C@H](CN(C)S(=O)(=O)c1cn(C)cn1)OCCCC[C@@H](C)O2,x,x,x,x,n,x
Cc1ccc(NC(=O)c2ccc(Br)o2)cc1S(=O)(=O)N(C)C,n,n,n,n,43,n
C#CCOCCOCCOCCNc1nc(N2CCN(C(=O)[C@H](CCC(=O)O)n3cc([C@@H](N)CCCCN)nn3)CC2)nc(N2CCN(C(=O)[C@H](CCCCN)n3cc([C@@H](N)CC(N)=O)nn3)CC2)n1,n,n,n,n,n,59
CO[C@@]1(NC(=O)C2SC(=C(C(N)=O)C(=O)O)S2)C(=O)N2C(C(=O)O)=C(CSc3nnnn3C)CS[C@@H]21 (some centres undefined),n,n,n,n,n,n
Cc1ccc(-c2ccc(/C=C/C(=O)c3ccccc3)o2)cc1,n,n,n,n,n,67.5
COc1ccc(NC(=O)N(C)C[C@H]2OCCCC[C@@H](C)Oc3ccc(NC(=O)Nc4ccc5c(c4)OCO5)cc3C(=O)N([C@@H](C)CO)C[C@H]2C)cc1,x,x,x,x,n,x
CC(C)C#Cc1cnc2c(c1)C(=O)N([C@H](C)CO)C[C@@H](C)[C@H](CN(C)Cc1cncnc1)O2,x,x,x,x,n,x
C[C@H]1CN([C@@H](C)CO)C(=O)c2cc(NS(=O)(=O)c3ccc(Cl)cc3)ccc2O[C@@H]1CN(C)C(=O)Nc1cccc2ccccc12,x,x,x,x,n,x
COc1ccc(NC(=O)COc2nc3ccccc3nc2N2CCOCC2)c(OC)c1,n,n,n,n,43,n
CCN(CC)C(=O)[C@H]1CC(CC(=O)NCCc2ccccn2)C(=O)N2CCc3c([nH]c4ccccc34)[C@]12C (some centres undefined),n,n,n,n,43.0,n
O=S(=O)(c1ccc(Br)cc1)c1nc(-c2ccco2)oc1NCC1CCCO1 (centres undefined),n,n,n,n,43,n
Cc1ccc2nc(SCc3nc4cc(Cl)ccc4c(=O)[nH]3)[nH]c2c1,n,n,n,n,43.1,n
O=C(Nc1ccccc1)OCCOc1ccc(Cl)cc1Cl,n,n,x,n,44,n
O=C(c1cc([N+](=O)[O-])ccc1N1CCOCC1)N1CCOCC1,n,n,n,x,43,n
Cc1cc(C)nc(N2CCCC(C(=O)NCc3ccc4c(c3)OCO4)C2)n1 (centres undefined),n,n,n,n,43,n
Cc1occc1-c1n[nH]c(=S)n1-c1ccccc1,n,n,n,n,n,n
COc1cc(OC)cc(C(=O)NCC(=O)OCC(=O)N2c3ccccc3NC(=O)C2(C)C)c1,n,n,n,n,44,n
C/C=C/c1cnc2c(c1)C(=O)N([C@H](C)CO)C[C@H](C)[C@H](CN(C)C(=O)C1CCOCC1)O2,x,x,x,x,n,x
Cc1ccc(S(=O)(=O)N2CCCC2CNC(=O)C(=O)NCc2ccc3c(c2)OCO3)cc1 (centres undefined),n,n,x,n,43,n
O=C(NCC(=O)N1CCN(c2ncccn2)CC1)c1ccc(F)cc1,n,n,n,n,n,n
COc1ccc(C(=O)CC(=O)c2ccccc2O)cc1OC,n,n,n,n,56,n
COc1ccc(/C=N/NC(=O)c2cccnc2)cc1COc1ccc([N+](=O)[O-])cc1,n,n,n,n,n,61.1
SMILES,ABCB6 inh 2,DAGLB inhibitor,VLA-4 inh,MT1-MMP act inh,FGF22 binding,Granule exo inh
Cc1ccc(CNC(C)c2ccccc2)cc1 (centres undefined),n,n,n,n,x,n
CCN(CC)CCN(C(=O)c1ccc(S(=O)(=O)N(C)C2CCCCC2)cc1)c1nc2c(C)cccc2s1,n,n,n,n,n,n
Cc1ccc(C(=O)/C=C/C(=O)c2ccc(C)cc2)cc1,n,n,68.8,n,n,n
COc1ccc(OC)c2c1C(=O)C(Cl)=C(Cl)C2=O,n,n,n,n,n,93
CCc1nnc(NS(=O)(=O)c2ccc(NC(=O)/C=C/c3ccccc3Cl)cc2)s1,n,n,n,n,1.8,n
Cc1ccc(S(=O)(=O)Nc2cccc3c2O[C@H](CN(C)Cc2ccc4c(c2)OCO4)[C@H](C)CN([C@H](C)CO)C3=O)cc1,x,x,x,x,n,x
Cc1ccc(S(=O)(=O)/N=C(\Sc2ccccc2)c2ccccc2)cc1,n,n,n,n,x,65
COc1ccc(-c2nc3ccc(C)cn3c2NCc2ccccc2)cc1SC1CCCCC1,n,n,n,n,x,65
COc1ccccc1-c1ccc2n(c1=O)C[C@@H]1[C@@H](CO)[C@H](C(=O)NCC3CC3)N(S(C)(=O)=O)[C@H]21,x,x,x,x,n,x
COc1cc(/C=C2/CC/C(=C/c3ccc(O)c(OC)c3)C2=O)ccc1O,n,n,n,n,n,85.9
O=S(=O)(Nn1cnnc1)c1ccc2ccccc2c1,n,n,n,n,43,n
C[C@@H]1CN([C@@H](C)CO)C(=O)c2cc(NC(=O)C3CCCCC3)ccc2O[C@@H](C)CCCCO[C@@H]1CN(C)Cc1ccc2c(c1)OCO2,x,x,x,x,n,x

# High-throughput results from PubChem.
